Screens (PubChem)
TRPC6 act – mouse TRPC6 channel activators, primary screen, cell-based, HEK293, membrane potential dye; Short transient receptor potential channel 6 (Mus musculus), Q61143; HEK293-TRPC6 membrane potential dye fluorescence; active compounds read high; B-score at 10 µM; hit rate 0.13% among 310,000;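 active means B-score of the integrated fluorescence ratio above library mean plus 3 SD, and starting fluorescence ratio within library mean plus 5 SD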;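 further: higher score means more depolarization so channel activation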
TRPC4 inh – inhibitors of mouse TRPC4 channel, primary screen, Fluo4 calcium, HEK293 TRPC4beta/mu-opioid cells; Short transient receptor potential channel 4 (Mus musculus), Q9QUQ5; DAMGO-evoked Fluo4 calcium flux; active compounds read low; B-score at 10 µM; hit rate 0.39% among 300,000;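 active means B-score over 3 SD under the library average, no early fluorescence shift, positive overall ratio signal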
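Assay system: HEK293 cells with stable TRPC4beta plus mu-opioid receptor expression. Dosing: single dose. Measured by: Fluo4 Ca2+ flux fluorescence. Also added: DAMGO in two steps, submaximal then maximal. Read-out: B score from integrated Fluo4 fluorescence ratio.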
TRPC4 potent – positive allosteric modulators of TRPC4, primary screen, cell-based, mouse TRPC4beta, HEK293 mu-opioid, Fluo-4 calcium; DAMGO EC20, Fluo-4 Ca2+ flux; active compounds read high; B-score at 10 µM; hit rate 0.42% among 310,000;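 active means B-score of calcium response area above 5 SD of library B-scores, with initial fluorescence ratio within 5 SD of library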;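 further: B-score of integrated fluorescence ratio over time as area under calcium response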
TRPC6 inhibitor – mouse TRPC6 channel inhibitors, primary screen, cell-based, HEK293, membrane potential dye | ACh-evoked depolarization; active compounds read low | B-score at 10 µM | hit rate 1.1% among 310,000;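 active means B-score under library mean minus 3 SD, initial fluorescence not abnormally high, positive integrated signal ratio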;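 further: B-score derived from integrated fluorescence ratio over the kinetic read; more negative B-score means stronger inhibition of depolarization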
Kir21 inh – inhibitors of mouse Kir2.1 inward-rectifier potassium channel; Inward rectifier potassium channel 2 (Mus musculus), P35561; HEK293-Kir2.1, FluxOR thallium flux fluorescence; active compounds read low; B-score at 10 µM; hit rate 0.85% among 310,000; AID 1672, 2009;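 active means fluorescence ratio B-score at or below minus 3 SD of library scores, with starting-brightness B-score within 2 SD, cut at about -4.2 in these data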;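 further: channel flux triggered by added potassium and thallium sulfate stimulus; B-score of peak minus minimum fluorescence over baseline after thallium stimulus; more negative B-score means stronger Kir2.1 block with less thallium influx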
Target sequence (P35561 whole entry, looked up): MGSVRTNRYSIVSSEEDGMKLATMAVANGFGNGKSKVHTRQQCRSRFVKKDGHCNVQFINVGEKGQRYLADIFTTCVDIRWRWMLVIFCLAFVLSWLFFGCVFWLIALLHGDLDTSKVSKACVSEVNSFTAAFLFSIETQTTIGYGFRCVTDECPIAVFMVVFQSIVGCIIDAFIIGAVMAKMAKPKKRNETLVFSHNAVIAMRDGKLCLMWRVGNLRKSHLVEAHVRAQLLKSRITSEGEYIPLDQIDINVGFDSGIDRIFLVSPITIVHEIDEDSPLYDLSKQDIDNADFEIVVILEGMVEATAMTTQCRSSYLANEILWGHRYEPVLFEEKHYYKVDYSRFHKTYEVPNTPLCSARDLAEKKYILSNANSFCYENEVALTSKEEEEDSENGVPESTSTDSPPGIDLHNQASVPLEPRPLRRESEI
TRPC4 agonist – activators of mouse TRPC4 channel, primary screen, Fluo4 calcium, HEK293 TRPC4beta/mu-opioid cells. Fluo4 calcium fluorescence; active compounds read high. hit rate 0.49% among 310,000. AID 2237, 2010. B-score at 10 µM. Short transient receptor potential channel 4 (Mus musculus), Q9QUQ5;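 active means B-score above 5 SD of library B-scores, and initial fluorescence ratio not above library mean plus 5 SD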;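 further: positive B-score marks a calcium rise read as TRPC4 activation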
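Assay system: HEK293 stable line with TRPC4beta plus mu-opioid receptor. Times: dye 45 min RT, read 110 s. Measured by: kinetic Fluo4 calcium fluorescence. Measure: B score of integrated ratio. Controls: assay buffer as low control, maximal DAMGO as high control.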
* = called active by the depositor; i = inactive. Hits are enriched below; roughly 2.9% of the tested compounds scored in any of these assays.

SMILES	TRPC6 act	TRPC4 inh	TRPC4 potent	TRPC6 inhibitor	Kir21 inh	TRPC4 agonist
Fc1cccc(Cc2noc(CN3CCSCC3)n2)c1	i	i	i	i	1.06	i
CCCC(=O)Nc1sc2c(c1C(=O)OC)C(C(=O)OC)CC2 (configuration not stated)	i	i	i	i	0.72	i
N#Cc1ccsc1NC(=O)CN(Cc1ccccc1)Cc1ccccc1	i	i	i	i	-4.84*	i
Nc1nonc1C(=O)NCCN=Cc1ccccc1O	i	i	i	i	0.14	71*
CN1CCc2c(C#N)c(N3CCCCC3)nc(NCc3ccccc3)c2C1	i	i	13*	i	0.02	i
CC1CCCN(c2c([N+](=O)[O-])cc(C(=O)O)cc2[N+](=O)[O-])C1 (configuration not stated)	i	-5*	i	i	-0.6	i
CNC[C@H](Cc1ccccc1)NC[C@@H](Cc1cccc2ccccc12)NCCc1ccc(C)cc1	i	i	i	i	-10.2*	173*
Cc1ccc(CN2CCN(/N=C/C=C/c3ccccc3[N+](=O)[O-])CC2)cc1	i	i	14*	i	-0.78	i
COc1cc2c(cc1OC)C(c1cccnc1)CC(=O)N2 (configuration not stated)	i	i	i	i	0.47	i
Cc1noc(C)c1COC(=O)[C@H](C)NS(=O)(=O)c1ccc(Cl)c(Cl)c1	i	i	i	i	-5.23*	i
COc1ccc(CC(=O)NCCS(=O)(=O)N2CCN(c3ccccc3)CC2)cc1OC	i	i	i	i	2.11	i
CCCCCCCCCn1c2c(c(=N)c3c1CCC3)CCCC2	i	i	i	i	-14.7*	i
CN1CCCC1CCNS(=O)(=O)c1ccc(Br)cc1 (configuration not stated)	i	i	i	i	-0.82	i
Cc1cccc(/C=N/NC(=O)c2cccc(Cl)c2)n1	i	i	21*	i	0.42	i
COc1ccc(/C=C2/SC(=S)N(CCCC(=O)Nc3ccccc3C(=O)O)C2=O)cc1	i	-6*	i	i	0.05	i
Cn1c(CNc2cccc(Cl)c2)nnc1SCC(=O)OC1CCCCC1	i	i	i	i	-4.22*	i
CCOC(=O)N1CCN(S(=O)(=O)c2ccc3[nH]c(=O)sc3c2)CC1	i	i	i	i	3.13	i
Cc1ccc(C)c(N(C(=O)c2snc(C(N)=O)c2N)C(C(=O)NCC2CCCO2)c2cccs2)c1 (configuration not stated)	i	i	i	i	-1.47	i
CN(C)C(CNC(=O)Cc1cccc(C(F)(F)F)c1)c1ccco1 (configuration not stated)	i	i	i	i	-0.49	90*
Oc1ccc(-c2[nH]ncc2-c2cnn(-c3ccccc3)c2)c(O)c1	i	-5*	i	i	0	i
O=C(CCCCCn1c(=O)[nH]c2ccsc2c1=O)NCc1cccs1	i	i	i	i	1.23	i
COc1ccc(NS(=O)(=O)c2ccc(OC)c3ccccc23)cn1	i	i	i	i	-5.33*	i
N#C/C(=C\c1cccc(Br)c1)C(=O)N1CCCCC1	i	i	i	i	-6.9*	i
COc1cc(C)nc(NCc2ccccc2)n1	i	i	i	i	1.41	i
CCOC(=O)C1(Cc2cccc(F)c2)CCN(Cc2cn(CC)nc2C)CC1	i	i	i	i	0.23	78*
SMILES	TRPC6 act	TRPC4 inh	TRPC4 potent	TRPC6 inhibitor	Kir21 inh	TRPC4 agonist
O=C1CCC(=O)N1c1ccc(NC2CCN(Cc3ccccc3)CC2)c([N+](=O)[O-])c1	i	i	i	i	-1.04	83*
O=C(c1ccccc1)c1coc2ccc(O)c(CN3CCOCC3)c12	i	i	i	i	-6.28*	i
COc1ccc2c(c1)N(S(=O)(=O)c1ccccc1)CCC2=O	i	i	i	i	-6.51*	i
COc1ccc(CC(=O)N(c2ccccc2)c2nc(C)cs2)cc1	i	i	i	i	-5.54*	i
CC1CCC2C(=O)N(c3ccc(NC4CCN(Cc5ccccc5)CC4)c([N+](=O)[O-])c3)C(=O)C2C1 (configuration not stated)	i	i	i	i	-1.21	72*
O=C(NC1CCN(Cc2ccccc2)CC1)c1cc(-c2ccccn2)nc2ccccc12	i	i	i	i	-0.14	i
C=C(C)C1CC=C(C)/C(=N/NC(=O)CNc2ccc(OCC)cc2)C1 (configuration not stated)	i	i	i	i	0.76	i
CCc1ccc(CNc2ccc3c(c2)ncn3CC)cc1	i	i	i	-5.05*	-0.44	i
Cc1noc(C)c1CSc1ccccc1C(=O)OC(C)C(N)=O (configuration not stated)	i	i	i	i	-0.17	i
COC(=O)c1ccc(/C=N\N2CCN(c3ccccc3)CC2)cc1	i	i	i	i	-0.15	i
Fc1ccc(-n2nnc(-c3cccnc3Cl)n2)cc1	i	i	i	i	-0.66	i
FC(F)(F)c1ccc(Cl)c(-n2c(Cc3cccs3)n[nH]c2=S)c1	i	i	i	i	-2.53	i
COc1ccc(N2CCN(c3cc(C)c4ccc(O)cc4n3)CC2)cc1	i	i	i	i	1.4	i
COc1ccc([N+](=O)[O-])cc1NCc1cccnc1	i	i	i	i	-0.17	i
C(=N\Nc1ccc2ccccc2n1)/c1ccc2c(c1)OCCO2	i	i	i	i	0.84	i
Brc1cc(Br)c2ncnc(N3CCCCC3)c2c1	i	i	i	i	-0.09	i
